In the library only some 4.2% were active in any assay of this set; here they are far more common.
KCC2 mod: KCC2 cotransporter modulators, thallium flux, primary screen, cell-based, HEK293 KCC2, FluoZin-2 fluorescence, MLSMR | Solute carrier family 12 member 5 (Homo sapiens), Q9H2X9 | B-score of Tl+ flux slope (higher = more flux/activation; lower = inhibition) at 10 µM | 2.2% of 190,000 active | KCC2 cells, thallium flux FluoZin-2 fluorescence;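 active = thallium flux slope and its plate-corrected score both differing from the plate sample mean at a set confidence after two filtering rounds, in either direction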;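 note: slope of fluorescence scaled to starting intensity during 10 to 20 s after thallium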
KCNQ1 pot: potentiators or activators of KCNQ1 channel, primary screen, cell-based, thallium flux, high-throughput | B-score at 10 µM | CHO-K1 KCNQ1, thallium flux FluxOR fluorescence; stronger effect = higher value | Potassium voltage-gated channel subfamily KQT member 1 (Homo sapiens), P51787 | 0.35% of 310,000 active;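 active = fluorescence ratio B-score, a plate-corrected score, at least three library SD, with initial intensity B-score within 5 SD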
Target sequence (P51787 whole entry, looked up): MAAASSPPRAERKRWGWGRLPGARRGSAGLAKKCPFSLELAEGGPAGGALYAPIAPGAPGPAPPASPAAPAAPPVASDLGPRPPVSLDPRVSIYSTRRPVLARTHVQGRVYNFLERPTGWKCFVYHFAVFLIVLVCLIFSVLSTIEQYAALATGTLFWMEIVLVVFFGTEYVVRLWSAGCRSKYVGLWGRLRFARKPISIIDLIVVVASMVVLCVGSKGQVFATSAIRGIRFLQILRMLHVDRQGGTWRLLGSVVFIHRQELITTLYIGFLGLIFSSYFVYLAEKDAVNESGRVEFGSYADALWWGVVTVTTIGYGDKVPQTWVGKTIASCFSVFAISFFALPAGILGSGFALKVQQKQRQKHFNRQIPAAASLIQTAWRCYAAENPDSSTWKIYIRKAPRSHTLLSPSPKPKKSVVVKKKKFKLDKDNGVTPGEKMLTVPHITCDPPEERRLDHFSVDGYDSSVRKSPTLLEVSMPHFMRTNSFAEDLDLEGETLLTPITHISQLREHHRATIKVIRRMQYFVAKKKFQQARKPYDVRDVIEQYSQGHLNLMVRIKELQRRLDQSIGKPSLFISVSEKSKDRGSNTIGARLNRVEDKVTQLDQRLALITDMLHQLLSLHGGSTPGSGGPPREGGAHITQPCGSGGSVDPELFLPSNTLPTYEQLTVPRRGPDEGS
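Assay system: CHO-K1 cells stably expressing KCNQ1. Medium: assay buffer for compound exposure, DMSO matched across wells. Timing: 37 °C overnight plating, 90-min dark dye load, 20-min compound pretreatment. Signal: kinetic FluxOR fluorescence, 10 s baseline plus 110 s post-stimulus.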
KCNQ1 inh: inhibitors of human KCNQ1 channel, primary screen, cell-based, thallium flux, high-throughput; Potassium voltage-gated channel subfamily KQT member 1 (Homo sapiens), P51787; CHO-K1 KCNQ1, FluxOR thallium flux fluorescence; stronger effect = higher value; B-score at 10 µM; 1.3% of 310,000 active; AID 2642, 2010;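 active = compounds whose thallium flux B-score, printed positive for inhibition, exceeds three library SD while starting fluorescence stays within three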;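 note: channel opened by potassium depolarization with thallium stimulus after 20 min compound exposure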
Mot1-301 SUMO: yeast Mot1-301 growth rescue at high temperature, primary screen, SUMOylation pathway inhibitor project, S. cerevisiae, ATP luminescence, 38.5C; S. cerevisiae Mot1-301 growth rescue; percent above DMSO median, 100 means doubled; growth rescue, % at 18.8 µM; 1% of 320,000 active;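 active = every valid replicate shows activation above 250% relative to neutral control wells; inactive = the rest, any valid replicate at or below 250%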;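 note: OY570 slx delta 5 strain wells were the positive control but not used for scaling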
hERG protect: hERG rescue from dofetilide block, primary screen, cell-based, CHO-hERG, FluxOR thallium flux, dofetilide IC70. Voltage-gated inwardly rectifying potassium channel KCNH2 (Homo sapiens), Q12809. 0.51% of 310,000 active. dofetilide IC70 present. activation (rescue from dofetilide block), less the hit threshold, % at 10 µM;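 active = activation above the mean of controls blocked by dofetilide plus 5 SD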;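 note: thallium influx through hERG after potassium depolarization seen as dye fluorescence rise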
AI-2 QS mod: Vibrio harveyi AI-2 quorum sensing modulators, primary screen, JMH597 strain, luminescence/OD600 ratio; 0.4% of 300,000 active; Vibrio harveyi JMH597 AI-2 luminescence/OD600 ratio, 9 h; stronger effect = lower value; strain lacks LuxN and CqsS sensors; 0 = neutral-control median; activity change, % at 7.5 µM; in the data active = activity change below about -75%, passing the limit was not always enough;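 note: luminescence divided by OD600 gain over 9 h not by final OD600 alone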
Mot1 SUMO dose: growth restoration of Mot1-301 yeast on galactose, dose response, SUMO pathway inhibitor project, whole organism, S. cerevisiae, ATP luminescence, cherry-picked samples; shares compounds with Mot1-301 SUMO; S. cerevisiae Mot1-301 galactose growth, 24 h; -100 = growth of slx-deleted rescue strain; growth activity, percent, % at 42 µM; 2,300 tested, under 10 active; AID 493004, 2010;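 active = Signal drops as the depositor expects, and the fitted half-maximal dose is no more than ten times the top valid tested dose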;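 note: more negative values mean stronger growth rescue toward the control strain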
Starred values were filed as active, the others as inactive; i = inactive; . = no result given; + = active, no number; [ ] = remark or other dose.

SMILES | KCC2 mod | KCNQ1 pot | KCNQ1 inh | Mot1-301 SUMO | hERG protect | AI-2 QS mod | Mot1 SUMO dose
COc1ccc(C)cc1S(=O)(=O)N1CCC(C(=O)NCCc2ccccc2)CC1 | -1.2 | i | i | 413* | -11 | 7 | 0
COc1ccc(CN2CCCCCC2)cc1 | . | i | i | 487* | 0 | 7 | 0
CN(Cc1nc(-c2ccc(Cl)cc2)no1)C(=O)c1ccc2c(c1)OCO2 | . | i | i | 2 | -16 | 47 | .
C/C(CC(=O)Nc1ccc(Cl)cn1)=N\NC(=O)Cc1cccs1 | 0.0064 | i | i | -4 | -9 | 16 | .
CCCCOC(=O)/C(=C/C=C/c1ccccc1)NC(=O)c1ccccc1 | -3.1 | i | i | 815* | -9 | 0 | -1
CCc1noc(C)c1C(=O)Nc1nc(-c2ccc(F)cc2)c(C)s1 | . | i | i | 634* | -9 | 24 | 0
CCCCC1=CC2=CC(=O)C(C)(OC(=O)c3ccc(Cl)nc3)C(=O)C2=CO1 (stereo not given) | . | i | i | 28 | -4 | 29 | .
NC(=O)C1CCN(C(=O)C2CCC(=O)N(CC3CCCCC3)C2)CC1 (stereo not given) | . | i | i | 6 | -5 | -2 | .
CC1CC(C)(C)N2C(=O)C3(Nc4ccccc4S3)c3cccc1c32 (stereo not given) | . | i | i | 723* | -18 | 12 | -2
Cc1nnnn1/C(=C\c1ccccc1)C(=O)OCC(=O)Nc1cccc(S(=O)(=O)N(C)C)c1 | . | . | . | -12 | . | . | .
CCN1CCN(CC(=O)Nc2cccc(C)c2C)C(=O)C1=O | 1.4 | i | i | 518* | -10 | 25 | 1
CCCCCC(=O)Nc1ccc(-c2csc(N)n2)cc1 | -0.034 | i | i | 471* | -5 | 13 | -1
CC(=O)c1c(C)nc2ccc(Br)cc2c1-c1ccccc1 | 0.1 | i | i | -19 | -14 | 4 | .
O=C(CCCNC(=O)/C(=C/c1ccccc1F)NC(=O)c1ccccc1)OCc1ccccc1 | -1.8 | i | i | 496* | -3 | 28 | 1
CC[C@H](C)[C@@H](NC(=O)O[C@@H]1C(=O)c2cc(Br)ccc2O[C@H]1c1cccc(OC)c1)C(=O)OC | 1.9 | . | . | 0 | . | . | .
Cc1cc(NC(=O)CCC(=O)N(c2cccnc2)C(C(=O)NC2CCCC2)c2ccccc2)no1 (stereo not given) | -0.78 | i | i | + | 0 | 38 | 0
Cc1sc2nc(SCc3ccc(C(=O)O)cc3)n(Cc3ccco3)c(=O)c2c1C | 1 | i | i | 0 | -16 | 6 | .
C=CCNC1=C(Cl)C(=O)c2ccccc2C1=O | -0.7 | i | i | 37 | -4 | -7 | .
Cc1cc(/C=N/NC(=O)c2ccncc2)c(C)n1-c1ccccc1 | -1.4 | i | i | -3 | -5 | 3 | .
CCN(CC1COc2ccccc2O1)C(=S)NCCCN(C)C (stereo not given) | -0.024 | i | i | + | -12 | 5 | 0
COc1ccc(OC)c(-n2c(C)ccc2-c2ccc(S(C)(=O)=O)cc2)c1 | . | i | i | -15 | -7 | 29 | .
COc1ccc(NS(=O)(=O)c2ccc(/C=C/C(=O)O)cc2)cc1S(=O)(=O)N1CCOCC1 | 0.46 | i | i | -15 | -10 | 25 | .
O=C1CCCN1CCC1CCN(C2CC(=O)N(c3ccc(Cl)cc3)C2=O)CC1 (stereo not given) | -0.099 | i | i | 503* | 0 | 40 | -2
CCOC(=O)c1[nH]c2ccc(Br)cc2c1NC(=O)CCN1CCOCC1 | 0.54 | i | i | 413* | -17 | 1 | -1
CCN(CC)c1ccc(/C=N/NC(=O)OC(C)(C)C)cc1 | 0.29 | i | i | 568* | -10 | 37 | 0
SMILES | KCC2 mod | KCNQ1 pot | KCNQ1 inh | Mot1-301 SUMO | hERG protect | AI-2 QS mod | Mot1 SUMO dose
COC(=O)CC1=C(C(=O)OC)[C@@H](c2ccccc2[N+](=O)[O-])C(C#N)=C(N)O1 | 0.095 | i | i | -7 | -11 | 10 | .
O=C(c1ccccc1)C(O)c1ccccc1 (stereo not given) | . | . | . | -1 | . | . | .
O=C(c1ccco1)N1CCN(c2ccc(N3CCCCC3)nn2)CC1 | . | i | i | 21 | -15 | 14 | .
COc1ccc(C(=O)NC(=S)Nc2ccc(CN3CCCCC3)cc2)cc1Cl | 0.9 | i | i | 636* | -23 | 11 | -1
COc1cccc(OC)c1C(=O)N1CCN(Cc2ccccc2C)CC1 | . | i | i | 359* | -15 | -9 | 1
COc1c(C)cc(S(=O)(=O)NC2CC(C)(C)NC(C)(C)C2)c(C)c1C | -1.3 | i | i | 687* | -5 | 12 | 1
O=Cc1ccccc1OCCN1CCCC1=O | . | i | i | 734* | -4 | 20 | 1
O=C(c1cc(F)ccc1F)C1CCCN(C(=O)c2ccc3nccnc3c2)C1 (stereo not given) | . | i | i | 670* | -12 | -6 | -1
Cc1ccc(O)c(-c2cc(-c3ccccc3C)[nH]n2)c1 | -0.34 | i | i | . | -7 | 16 | .
ClCc1ncc(-c2ccc(Cl)cc2)o1 | 0.45 | i | i | -5 | -7 | 15 | .
O=C(C1CC(=O)N(c2ccc3c(c2)OCCO3)C1)N1CCCC(C(F)(F)F)C1 (stereo not given) | . | i | i | -4 | -8 | 7 | .
CCN(C(=O)CCS(=O)(=O)c1ccc2c(c1)oc(=O)n2C)c1ccc(OC)cc1 | . | i | i | 378* | -3 | 26 | 0
Cc1ccc(C(=O)N/C(=C\c2cccc([N+](=O)[O-])c2)C(=O)NC(Cc2ccccc2)C(=O)O)cc1 (stereo not given) | . | i | i | -4 | -7 | 21 | .
Cc1ccc(C)c(N2CCN(C(c3ccncc3)c3nnnn3Cc3ccccc3)CC2)c1 (stereo not given) | 1.2 | i | i | 422* | 0 | 35 | 1[21 µM]
C/C(=N\NC(N)=S)c1ccccc1 | -0.048 | i | i | -8 | -7 | 11 | .

High-throughput results from PubChem.
